In the library only some 4.1% were active in any assay of this set; here they are far more common.
APP 5'UTR act: activators of APP 5'UTR luciferase reporter, primary screen, SH-SY5Y cells | actives 1% (n = 190,000) | SH-SY5Y APP 5'UTR luciferase reporter, luminescence; zero percent = DMSO vehicle wells | AID 1276, 2008 | activation, % at 2 µM;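 active = activation above a set limit, based on mean plus 3 SD of controls, cut at about 140% in these data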
FLuc inhib CS: firefly luciferase enzyme inhibitors, primary screen, artefact control for luciferase-based inhibitor screens, biochemical, luminescence, ATPLite | inhibition, % at 10 µM | actives 1.5% (n = 200,000) | AID 1006, 2008 | 10 min;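 active = inhibition above about 50% when tested at 10 µM, limit read from the data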
Target sequence (P08659 whole entry, looked up): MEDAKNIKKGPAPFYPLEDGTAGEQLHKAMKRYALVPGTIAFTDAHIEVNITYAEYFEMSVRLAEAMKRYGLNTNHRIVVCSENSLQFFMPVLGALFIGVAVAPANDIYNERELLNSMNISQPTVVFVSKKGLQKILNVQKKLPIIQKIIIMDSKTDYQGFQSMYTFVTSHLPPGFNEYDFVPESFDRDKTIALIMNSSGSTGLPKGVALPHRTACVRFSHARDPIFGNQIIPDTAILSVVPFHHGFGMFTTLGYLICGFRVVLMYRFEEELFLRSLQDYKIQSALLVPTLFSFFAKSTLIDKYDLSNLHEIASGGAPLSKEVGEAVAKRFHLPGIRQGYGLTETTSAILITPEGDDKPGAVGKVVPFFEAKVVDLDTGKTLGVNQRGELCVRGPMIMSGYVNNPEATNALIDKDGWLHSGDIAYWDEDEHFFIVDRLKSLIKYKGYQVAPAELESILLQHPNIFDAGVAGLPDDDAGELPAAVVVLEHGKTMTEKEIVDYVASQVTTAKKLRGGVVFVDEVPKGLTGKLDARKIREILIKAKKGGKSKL
NF-kB neuron act: activators of NF-kB expression in neurons, primary screen, cell-based, HTS; actives 1.6% (n = 190,000); human neuronal cells, NF-kB reporter expression; hits give high values; fold change at 12.5 µM; in the data active = fold change above about 3.3
STAT1 activator: STAT1 signaling activators, primary screen, cell-based, HTS, luciferase reporter; NIH 3T3 STAT1-luciferase reporter, IFN-gamma, luminescence; 100% = IFN-gamma alone, no compound; activation (% of control), % at 5.5 µM; actives 2.6% (n = 200,000); AID 932, 2007;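 active = activation above the screen-wide mean activation plus 3 SD, cut at about 130% in these data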;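 also: raw ratio to IFN-gamma control signal so 100% means no change and 0% no light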
FLuc stim CS: FLuc activators, initial screening, artefact control for FLuc-dependent activation tests, biochemical, ATPlite luminescence | 200,000 tested, under 10 active | activation factor at 10 µM | ATPlite luciferase biochemical, 10 min; 0 = ATP-free wells, 1 = DMSO control;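 active = luciferase activation factor, scaled between plate controls, of at least 2 with compound at 10 µM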
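test system = cell-free luciferase reagent | medium = PBS as buffer for the ATP substrate | dosing = test compounds dosed from 2 mM stocks in 100% DMSO | incubation = 10 min at ambient temperature | detection = luminescence measurement of luciferase light output | benchmarks = low control with PBS replacing ATP, high control enzyme plus ATP without compound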
Starred values were filed as active, the others as inactive; / = not tested or not shown.

SMILES	APP 5'UTR act	FLuc inhib CS	NF-kB neuron act	STAT1 activator	FLuc stim CS
CN1/C(=C/C(=O)c2cccs2)Sc2ccccc21	103	77*	5.3*	140*	0.2
O=C(COC(=O)c1n[nH]c(=O)c2ccccc12)c1ccc(Br)cc1	-30	11	1.1	99	0.9
CC(C(=O)Nc1ccc2c(c1)OCCO2)c1ccc([N+](=O)[O-])cc1 (stereo not drawn)	-17	-10	0.99	99	1.1
O=C(Nc1ccc2nc(-c3cccnc3)[nH]c2c1)C12CC3CC(CC(C3)C1)C2	0	29	0.51	104	0.7
Cc1ccc(-c2cc[n+](Cc3ccccc3)cc2)cc1	4	-3	1.1	77	1
Cn1c(/C=C/c2ccccc2)nc2ccccc21	65	94*	2.1	29	0.1
O=C(Nc1ccc(N2CCCC2)c(Cl)c1)c1cccs1	235*	66*	7.4*	142*	0.3
Cc1ccc(C(=O)c2cc([N+](=O)[O-])ccc2N2CCOCC2)c(C)c1	-94	-5	5.4*	105	1
CC(C)c1ccc(OCc2nc(-c3ccccn3)no2)c(Br)c1	182*	36	5.4*	138*	0.6
OC(COCCC12CC3CC(CC(C3)C1)C2)CN1CCCC1 (stereo not drawn)	2	-3	1.4	105	1
Clc1ccc(Nc2nc(NCCN3CCOCC3)nc(N3CCOCC3)n2)cc1	-15	0	0.49	93	1
O=C(COc1ccccc1)Nc1nc2ccccc2[nH]1	56	48	2.6	129*	0.5
CCOC(=O)c1[nH]c2c(c1C)C(=O)CC(c1ccco1)C2 (stereo not drawn)	-96	-3	6.4*	102	1
CCCC(=O)Nc1nc2ccc3nc(C)sc3c2s1	21	-7	2.1	125	1.1
COc1cccc(NC(=O)c2ccc(NC(=O)C(C)(C)C)cc2)c1	94	41	2.1	136*	0.6
CC(C)CN(C)C(=O)CCc1nnc(Cc2cccc(C(F)(F)F)c2)o1	66	-5	2.1	133*	1
CN(C)c1ccc2c(c1)OC(N)=C(C#N)C2c1cccc(F)c1 (stereo not drawn)	-95	-4	5*	112	1
CN(Cc1cccs1)C(=O)CCCc1c[nH]c2ccccc12	58	5	1	130*	0.9
CCNC(=S)Nc1ccc(N2CCCCC2)cc1	45	2	1.1	116	1
O=C(NNC1=NS(=O)(=O)c2ccccc21)c1ccc(Cl)cc1	-1	84*	1.5	95	0.2
CCOc1ccc(NC(=O)Nc2ccc3nsnc3c2)cc1	-1	6	1.5	125	0.9
COc1ccccc1C(=O)Nc1ccccn1	51	46	2.7	132*	0.5
CC(C)(C)/C(O)=C/c1nc2ccccc2[nH]c1=O	13	3	1.5	97	1
N#C/C(=C\c1ccccc1C(F)(F)F)C(=O)Nc1ccccc1	12	-7	1.2	103	1.1
C=CCn1nc([N+](=O)[O-])nc1Sc1cccc2cccnc12	-44	-1	3.5*	108	1
SMILES	APP 5'UTR act	FLuc inhib CS	NF-kB neuron act	STAT1 activator	FLuc stim CS
Cc1ccc(NC(=O)c2cc(-c3ccco3)on2)cc1C	8	16	2.6	132*	0.8
COc1cc(/C=C/c2nc3ccccc3s2)cc(OC)c1O	129	9	1.1	114	0.9
CCc1ccc(OCC(=O)N/N=C(\C)c2ccc(-n3ccnc3)cc2)cc1	9	72*	1.1	104	0.3
O=C(c1ccc(F)cc1)N1CCC(N2CCCCCC2)CC1	3	-2	1.1	100	1
CCCNC(=O)c1cc2c3ccccc3n(C)c2s1	/	-2	0.84	98	1
Cc1nc(-c2ccc3c(c2)OCCO3)cs1	70	33	1.9	127	0.7
N/C(=N\OC(=O)c1ccccc1Cl)c1ccccn1	123	93*	0.88	31	0.1
Cc1ccc(C2(c3noc(CN(C)CCCN4CCOCC4)n3)CCCC2)cc1	4	-5	0.82	101	1.1
CC(C)(C)c1ccc(C(=O)Nc2ccc(CC(=O)O)cc2)o1	/	51*	0.38	50	0.5
CC(C)(C)Cc1nnc(NS(=O)(=O)Cc2ccccc2)s1	0	-2	1	96	1
NC(=O)C1CCN(C(=O)CN(c2cccc(C(F)(F)F)c2)S(=O)(=O)c2ccccc2)CC1	29	-7	0.97	92	1.1
Cc1ccc(N=Cc2ccc(N(C)C)cc2)cc1	-4	5	1.2	100	0.9
O=[N+]([O-])c1cccc(CSc2nc3ccccc3[nH]2)c1	13	3	1.1	103	1
CN(C)c1ccc(C(=O)c2ccc(N(C)C)c3ccccc23)cc1	-95	-6	5.2*	139*	1.1
c1ccc(-c2noc(-c3ccc4c(c3)OCO4)n2)nc1	-30	94*	0.68	49	0.1
c1ccc(-c2nnc(SCCC3OCCCO3)o2)cc1	65	35	3.4*	116	0.7
C/C=C/c1ccc(OCCOc2cc(C=O)ccc2OC)c(OC)c1	28	25	1.8	131*	0.7
CC(=O)c1c(N2CCN(Cc3ccc4c(c3)OCO4)CC2)nc(=S)n(-c2ccccc2)c1C	0	4	0.91	99	1
c1ccc(CSc2nnc(NC3=NCCCCC3)s2)cc1	72	4	2.9	140*	1
Cc1ccc(NC(=O)Nc2ccc3c(c2)nc(C)n3C)cc1	130	74*	6.5*	132*	0.3
Cc1ccc(Cn2ccc(NC(=O)c3cc(-c4ccc(F)cc4)on3)n2)cc1	-17	0	1.1	99	1
FC(F)(F)COc1ccc(-n2ccnc2)nn1	25	-8	1.1	92	1.1
CCN=c1scc(C)n1/N=C/c1ccsc1	97	6	3.6*	150*	0.9
CCCCc1c(C)c2ccc(OCC(C)=O)cc2oc1=O	133	1	1.9	133*	1
COc1ccccc1-c1cc(C(F)(F)F)n2ncc(S(=O)(=O)c3ccccc3)c2n1	4	-2	1.1	103	1
COc1ccc(CNC(=O)CSc2nnc(-c3cccnc3)n2N)cc1	0	-9	0.97	99	1.1
CCOc1ccc(OCc2ccc(C(=O)N3N=C(C(F)F)CC3(O)C(F)F)o2)cc1 (stereo not drawn)	-17	-9	1.5	99	1.1
